Laboratory results as given in ChEMBL document CHEMBL4706594, “Targeting the aryl hydrocarbon receptor with a novel set of triarylmethanes” (Eur J Med Chem, 2020).

Columns and labels:
[1] = target: T1, Aryl hydrocarbon receptor (Homo sapiens, UniProt P35869); conditions: HepG2, human, 24 h, read-out: RUmax
T1 sequence (P35869 whole entry): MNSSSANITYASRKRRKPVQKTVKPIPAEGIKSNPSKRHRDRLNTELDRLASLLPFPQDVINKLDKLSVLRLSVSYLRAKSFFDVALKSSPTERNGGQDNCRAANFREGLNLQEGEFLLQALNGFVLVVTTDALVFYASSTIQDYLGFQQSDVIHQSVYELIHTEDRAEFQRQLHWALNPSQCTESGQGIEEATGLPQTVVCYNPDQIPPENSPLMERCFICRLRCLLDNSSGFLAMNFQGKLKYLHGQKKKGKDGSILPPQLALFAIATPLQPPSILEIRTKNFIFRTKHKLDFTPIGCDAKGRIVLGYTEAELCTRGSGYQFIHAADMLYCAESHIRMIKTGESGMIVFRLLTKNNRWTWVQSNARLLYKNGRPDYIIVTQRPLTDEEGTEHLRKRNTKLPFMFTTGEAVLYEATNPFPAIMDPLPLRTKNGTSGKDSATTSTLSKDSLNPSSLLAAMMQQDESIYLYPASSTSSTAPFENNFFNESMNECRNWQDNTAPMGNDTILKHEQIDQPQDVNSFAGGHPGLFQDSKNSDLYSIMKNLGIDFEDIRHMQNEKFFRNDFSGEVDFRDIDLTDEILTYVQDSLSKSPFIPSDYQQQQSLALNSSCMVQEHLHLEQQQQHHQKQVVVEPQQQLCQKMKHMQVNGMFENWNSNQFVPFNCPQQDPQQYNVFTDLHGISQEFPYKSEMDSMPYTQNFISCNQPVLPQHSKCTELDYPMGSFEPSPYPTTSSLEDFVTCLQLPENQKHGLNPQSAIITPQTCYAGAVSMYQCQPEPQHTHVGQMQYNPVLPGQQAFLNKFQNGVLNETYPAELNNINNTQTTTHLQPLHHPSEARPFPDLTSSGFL

[2] = target: T1, Aryl hydrocarbon receptor; conditions: HepG2, human, 24 h, read-out: RUmax; remark: listed apart in the source
[3] = Cytotoxicity against human HepG2 cells harboring AhR assessed as reduction in cell viability at > 5 uM measured for 24 hrs by MTT assay relative to control; type: cell-based; conditions: read-out: INH
In short: (§1)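 AhR-HepG2 cells were treated for 24–72 h with compounds at 0.1, 1.0, 5.0 and 10.0 µM, some also at 2.5 and 7.5 µM. MTT at 0.5 mg/mL was added and plates incubated at 37 °C. Formazan was dissolved in DMSO and absorbance read at 490 nm. Viability below 85% of vehicle counted as cytotoxic. One-way ANOVA with Dunnett's test; mean ± SEM, n≥3.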

[4] = target: T1, Aryl hydrocarbon receptor; conditions: HepG2, human, 24 h, read-out: RUmax; remark: listed apart in the source
[5] = target: T1, Aryl hydrocarbon receptor; assay: Agonist activity at AhR in human HepG2 cells co-transfected with pSELECT-zeo-Lucia and CYP1A1 assessed as induction of receptor transactivation incubated for 24 hrs by luciferase reporter gene assay; type: cell-based
[6] = target: T1, Aryl hydrocarbon receptor; conditions: HepG2, human, 24 h, read-out: RUmax; remark: listed apart in the source
HepG2 [7] = assay: Cytotoxicity against human HepG2 cells harboring AhR assessed as reduction in cell viability at 0.1 to 10 uM measured for 24 to 72 hrs by MTT assay; type: cell-based; conditions: hepg2, 10 µM, dose lower 0.1 µM, time lower 24 hrs, dose upper 10 µM, time upper 72 hrs
In short: as §1

[8] = target: T1, Aryl hydrocarbon receptor; assay: Antagonist activity at AhR in human HepG2 cells co-transfected with pSELECT-zeo-Lucia and CYP1A1 assessed as inhibition of FICZ-induced receptor transactivation at 30 uM incubated for 24 hrs by luciferase reporter gene assay relative to control; type: cell-based; conditions: hepg2, 24 h
[9] = target: T1, Aryl hydrocarbon receptor; assay: Antagonist activity at AhR in human HepG2 cells assessed as inhibition of FICZ-induced AhR transcriptional activity incubated for 24 hrs by Quanti-Luc reagent based luminescence assay; type: cell-based
HepG2 [10] = assay: Cytotoxicity against human HepG2 cells harboring AhR assessed as reduction in cell viability at 0.1 to 10 uM measured after 24 hrs by MTT assay; type: cell-based; conditions: hepg2, 24 h, dose 0.1-10 µM
In short: as §1

[11] = target: T1, Aryl hydrocarbon receptor; conditions: HepG2, human, 24 h, read-out: RUmax; remark: listed apart in the source

Row | Structure (SMILES) | activity at 10 µM [4] [%] | EC50 [5] [µM] | inhibition at 10 µM [6] [%] | other results
1 | CC(C)(C)c1ccc(C(c2ccc(O)cc2)c2ccccn2)cc1 (stereo not drawn) | – | – | – | inhibition at 1 µM [1]: 113%; activity at 1 µM [2]: 6.89%; cytotoxicity at 24 h [3]: > 90%
2 | COc1ccc(C(c2ccccn2)c2cccs2)cc1 (stereo not drawn) | 10.5 | > 50 | 137 | Activity (HepG2 [7]): Non-Toxic
3 | Cc1ccc(C(c2ccccn2)c2ccccc2O)cc1 (stereo not drawn) | 6.93 | > 100 | 114 | –
4 | CC(C)(C)c1ccc(C(c2ccccn2)c2ccccc2O)cc1 (stereo not drawn) | 6.81 | > 1000 | – | –
5 | COc1ccc(C(O)(c2ccccn2)c2ccc3ccccc3n2)cc1 (stereo not drawn) | – | – | – | Activity (HepG2 [7]): Non-Toxic
6 | Cc1ccccc1/N=N/c1ccc(NC(=O)c2ccnn2C)c(C)c1 | – | – | – | RUmax [8]: 54.5%; IC50 [9]: 2.43 µM
7 | Oc1ccc(C(c2ccccn2)c2cccs2)cc1 (stereo not drawn) | – | – | – | Activity (HepG2 [7]): Non-Toxic
8 | COc1ccc(C(O)(c2ccc(C(F)(F)F)cc2)c2ccccn2)cc1 (stereo not drawn) | 26.6 | 52 | – | Activity (HepG2 [10]): Toxic; Activity (HepG2 [7]): Non-Toxic
9 | CC(=O)Oc1ccc(C(c2ccccn2)c2c[nH]c3ccccc23)cc1 (stereo not drawn) | – | – | – | Activity (HepG2 [7]): Non-Toxic
10 | Oc1ccccc1C(c1ccc(Br)cc1)c1ccccn1 (stereo not drawn) | 7.99 | > 1000 | 117 | –
11 | O=Cc1c2[nH]c3ccccc3c2cc2[nH]c3ccccc3c12 | – | – | – | Emax at 18 µM [11]: 100%
12 | COc1ccc(C(c2ccccn2)c2c(O)ccc3ccccc23)cc1 (stereo not drawn) | – | – | – | Activity (HepG2 [7]): Non-Toxic
13 | CC(=O)Oc1ccc(C(c2ccc(C(F)(F)F)cc2)c2ccccn2)cc1 (stereo not drawn) | – | – | – | inhibition at 1 µM [1]: 117%; activity at 1 µM [2]: 7.71%; cytotoxicity at 24 h [3]: 50%
14 | COc1ccc(C(c2ccccn2)n2nnc3ccccc32)cc1 (stereo not drawn) | 8.86 | > 100 | – | –
15 | COc1ccc(C(c2ccccn2)c2c[nH]c3ccccc23)cc1 (stereo not drawn) | 114 | 21.7 | – | Activity (HepG2 [7]): Non-Toxic
16 | CC(=O)Oc1ccc(C(c2ccc(C(C)(C)C)cc2)c2cccc[n+]2[O-])cc1 (stereo not drawn) | – | – | – | inhibition at 1 µM [1]: 120%; activity at 1 µM [2]: 6.1%; cytotoxicity at 24 h [3]: 50%
17 | Oc1ccc(C(c2ccccn2)c2c(O)ccc3ccccc23)cc1 (stereo not drawn) | – | – | – | Activity (HepG2 [7]): Non-Toxic
18 | Oc1ccccc1C(c1ccc(F)cc1)c1ccccn1 (stereo not drawn) | 6.89 | > 1000 | 112 | –
19 | CC(=O)Oc1ccc(C(c2ccc(C(C)(C)C)cc2)c2ccccn2)cc1 (stereo not drawn) | – | – | – | inhibition at 1 µM [1]: 113%; activity at 1 µM [2]: 5.32%; cytotoxicity at 24 h [3]: 50%

Second part, led by results:

Row | activity at 10 µM [4] [%] | EC50 [5] [µM] | inhibition at 10 µM [6] [%] | Structure (SMILES) | other results
20 | 9.23 | > 100 | 142 | CC(=O)Oc1ccc(C(c2ccccn2)n2nnc3ccccc32)cc1 (stereo not drawn) | –
21 | 6.51 | > 1000 | 92.4 | CC(=O)Oc1ccc(C(c2ccc(F)cc2)c2cccc[n+]2[O-])cc1 (stereo not drawn) | –
22 | 7.78 | > 200 | 78.8 | CC(=O)Oc1ccc(C(c2ccc(Cl)cc2)c2cccc[n+]2[O-])cc1 (stereo not drawn) | –
23 | 6.26 | > 1000 | 128 | CC(=O)Oc1ccc(C(c2ccc(Cl)cc2)c2ccccn2)cc1 (stereo not drawn) | –
24 | 6.28 | > 200 | 93.3 | CC(=O)Oc1ccc(C(c2ccc(C)cc2)c2cccc[n+]2[O-])cc1 (stereo not drawn) | –
25 | 5.17 | > 200 | 144 | CC(=O)Oc1ccc(C(c2ccccn2)c2c(OC(C)=O)ccc3ccccc23)cc1 (stereo not drawn) | –
26 | 8.8 | > 100 | 106 | CC(=O)Oc1ccc(C(c2ccc(Br)cc2)c2cccc[n+]2[O-])cc1 (stereo not drawn) | –
27 | 7.09 | > 100 | 139 | Cc1ccc(C(c2ccc(O)cc2)c2ccccn2)cc1 (stereo not drawn) | –
28 | 6.59 | > 100 | – | Oc1ccc(C(c2ccc(Cl)cc2)c2ccccn2)cc1 (stereo not drawn) | –
29 | 7.79 | > 400 | – | Oc1ccc(C(c2ccc(F)cc2)c2ccccn2)cc1 (stereo not drawn) | –
30 | 6.58 | > 1000 | 107 | CC(=O)Oc1ccc(C(c2ccc(OC(C)=O)cc2)c2ccccn2)cc1 [BISACODYL] | –
31 | 6.32 | > 1000 | 143 | CC(=O)Oc1ccc(C(c2ccc(Br)cc2)c2ccccn2)cc1 (stereo not drawn) | –
32 | 7.18 | > 1000 | 115 | Oc1ccccc1C(c1ccc(Cl)cc1)c1ccccn1 (stereo not drawn) | –
33 | 9.42 | > 100 | – | CC(=O)Oc1ccc(C(c2ccc(C)cc2)c2ccccn2)cc1 (stereo not drawn) | –
34 | 8.77 | > 100 | 118 | CC(=O)Oc1ccc(C(c2ccc(F)cc2)c2ccccn2)cc1 (stereo not drawn) | –
35 | 7.71 | > 100 | – | Oc1ccc(C(c2ccc(Br)cc2)c2ccccn2)cc1 (stereo not drawn) | –
